ChEMBL document CHEMBL4513216, “Probing the Open Global Health Chemical Diversity Library for Multistage-Active Starting Points for Next-Generation Antimalarials” (ACS Infect Dis, 2020)

Test: Toxicity liver stage against HepG2, at 10uM
Assay type: cell-based
Design: test concentration 10 uM, cell line HepG2-A16-CD81EGFP
Settings: human, HepG2-A16-CD81EGFP cells; read-out: INHIBITION
In short: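 Uninfected HepG2-A16-CD81EGFP cells, 3 × 10^3 per well, 1536-well, plated on prespotted compound at 10 μM final, parasite-free screening media added to match infected plates; puromycin 10 μM positive, DMSO 0.5% negative; run in parallel with 48 h PbLuc assay at 37 °C, 5% CO2; viability by CellTiter-Glo luminescence, normalized to controls.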

Structure (SMILES)	cytotoxicity at 10 µM
Cc1cccnc1NC(=O)CSc1ccc2c(c1)OCCO2	-1.66%
CCc1cnc(N2C[C@@H]3[C@@H](C(=O)NC(C)C)CCS(=O)(=O)[C@@H]3C2)nc1	-146%
O=C(c1cccnc1)N1CCOCC2(CCN(c3ncccn3)C2)C1 (stereo not drawn)	8.88%
Cn1cc(C2CC(=O)NC23CCN(C(=O)C2CC=CC2)CC3)cn1 (stereo not drawn)	8.13%
O=C(c1ccccn1)N1CCc2ncnc(N3CCOCC3)c2CC1	0.661%
CCCS(=O)(=O)N1CCc2onc(CNc3ncccn3)c2C1	-2.25%
Cc1ccc(-n2ccc3nc(N4CCCC4)ncc3c2=O)cc1C	7.51%
O=C(c1cn(-c2cc(N3CCSCC3)ncn2)cn1)N1CCSCC1	-17.3%
CNc1ncccc1CN1CCN(C(C)=O)CC(C(N)=O)C1 (stereo not drawn)	2.31%
Cc1cccnc1C(=O)N1CCCC(Cc2cncc3ccccc23)C1 (stereo not drawn)	-18%
Cc1cc(CCC2CN(Cc3ccccc3C(=O)O)CCO2)ncn1 (stereo not drawn)	-19.9%
NC(=O)c1ccc(=O)n(Cc2cc(Br)ccc2Cl)n1	4.71%
CC(C(=O)N1CCOCC1)S(=O)(=O)Cc1noc(C(C)(C)C)n1 (stereo not drawn)	-14.2%
N#Cc1cccc(OC2CCN(C(=O)c3cncc(O)c3)CC2)c1	7.28%
CN(C)c1ccc(NC(=O)c2cccc(N(C)C)c2)nc1	23.3%
Cc1noc(CNC(=O)NCCOc2ccc(Cl)cc2)n1	1.92%
CC(C)(CNC(=O)c1ccco1)NC(=O)OC(C)(C)C	-2.43%
CC(C)(CNC(=O)c1ccc(Cl)o1)NC(=O)OC(C)(C)C	-2.25%
Cn1cc(N2CCN(c3ccc(C#N)cc3Br)CC2=O)cn1	-5.48%
O=C(NCC1(O)CCSCC1)c1nccc2ccccc12	4.59%
Cc1ccc(C(=O)NC2CCCN(c3ncccn3)C2)cn1 (stereo not drawn)	-7.08%
CC(C)N(C)C(=O)COc1ccc(-c2noc(C3CCCO3)n2)cc1 (stereo not drawn)	4.24%
CCc1nc(CN2CCCC(NCCn3cncn3)C2)no1 (stereo not drawn)	-7.24%

Structure (SMILES)	cytotoxicity at 10 µM
OC(CN1CCN(CC2CC2)CC1)c1ccc(Br)cc1 (stereo not drawn)	-8.69%
CS(=O)(=O)NC1CCN(C(=O)c2ccc(Br)cc2)C1 (stereo not drawn)	4.94%
COCCn1ccc(NCc2sccc2C)n1	5.6%
CCC(C)(NCC(=O)NC(=O)NC)c1nc(C)cs1 (stereo not drawn)	-4.36%
CCN(CC)c1ccc(NC(=O)NC(C)Cn2cccn2)cn1 (stereo not drawn)	1.35%
Cc1nnc2n1CCN(Cc1csc(-c3cnn(C)c3)n1)C2	-3.5%
Cc1c(C(=O)NCCN2C(=O)CCC2=O)sc2ccc(F)cc12	2.11%
CN(C)c1ccc(NC(=O)c2ccnn2C)nc1	15.1%
CC(=O)N1CCCN(CCn2nc3ccccn3c2=O)CC1	-137%
CCN(C)c1ccc(CNC(=O)c2cc(C(N)=O)cs2)cc1F	6.36%
CCSc1ccc(NC(=O)NC(C)c2ccncc2)cn1 (stereo not drawn)	-5.14%
O=c1[nH]nc(CNc2cncc(Br)c2)[nH]1	-1.23%
CCC(NCc1ccccc1Cl)c1ccccc1OCC(=O)NC (stereo not drawn)	13.3%
Cc1cc(C)n(CC(=O)NC2CCCCNC2=O)n1 (stereo not drawn)	-14.7%
CN(Cc1nc(N)nc(N(C)C)n1)Cc1cccc2ccccc12	0.554%
Cc1ccc(CN(C)C)cc1NC(=O)C1CC=CC1	-8%
OC(CNc1ccc(Cl)cn1)CN1CCOCC1 (stereo not drawn)	4.15%
CS(=O)(=O)NCCNC(=O)Cc1ccc(Br)s1	-7.21%
CC(C)N(C(=O)CCc1ccco1)C1CCOCC1	-5.63%
N#CC(Sc1nnnn1C1CCOCC1)C1CCCCC1 (stereo not drawn)	21.7%
CC(C)c1noc(-c2ccc(N(C)C3CCOCC3)nc2)n1	-17.6%
CC(=O)c1ccccc1NC(=O)CCN1CCSCC1	-7.88%
CN(Cc1cc[nH]n1)C(=O)C1CC(=O)N(Cc2ccncc2)C1 (stereo not drawn)	1.59%

Structure (SMILES)	cytotoxicity at 10 µM
Cc1nnc(SCCNC(=O)CC2CCc3ccccc32)s1 (stereo not drawn)	-3.13%
COc1ccccc1Oc1ncccc1CNC(=O)[C@H](C)O	-2.64%
Cc1occc1C(=O)N1CCCC1c1ccc(C(=O)N2CCOCC2)s1 (stereo not drawn)	-143%
CCC(NC(=O)c1cnc(N(C)C)nc1C)c1ccncc1 (stereo not drawn)	-2.9%
O=C(CCC1CCN(C(=O)c2cnco2)CC1)NCc1cccc(Cl)c1	-8.48%
Cn1ncc2c(N3CC(N4CCCCC4)C3)nc(C3CCCC3)nc21	-5.07%
Cn1cc(CN(C(=O)c2ccc3ncsc3c2)C2CC2)cn1	3.11%
CC(C)OC(C)c1nnc(SCC(=O)O)n1-c1ccc(F)cc1F (stereo not drawn)	-11.6%
COCc1noc(CCNc2ncnc3c2CCNCC3)n1	-5.59%
CCN(CCc1nc2cc(C)ccc2[nH]1)C(=O)COC	-5.89%
CC(C)(O)C1CCCN(C(=O)Nc2nc(-c3ccccc3)ns2)C1 (stereo not drawn)	-137%
CC(C)C1CN(Cc2c[nH]cn2)CCCN1CC1CC1 (stereo not drawn)	0.127%
Cc1nc(C(C)C)sc1C(=O)NCCSc1nccn1C	-1.7%
O=C(c1ccco1)N1CCc2c(nc(-c3ccncc3)[nH]c2=O)C1	10.4%
CCCc1nnc(N(C)CC2CCN(CC(C)C)C2)o1 (stereo not drawn)	-1.41%
CCc1ncc(C(=O)N(C)CC2Cc3ccccc3O2)cn1 (stereo not drawn)	-0.734%
Cc1cc(C)cc(S(=O)(=O)NCC2CNCCOC2)c1 (stereo not drawn)	-1.86%
CN(CC1(CO)CCCC1)C(=O)c1cc(COc2ccccc2F)[nH]n1	6.2%
O=C(NCc1nc[nH]n1)c1cc(COc2ccccc2F)[nH]n1	-3.58%
Cc1nccn1CCC1CCCCN1Cc1ccncc1 (stereo not drawn)	35.2%
COc1ccc(C(=O)N2CCN(CCO)CC2)c(F)c1	-3.79%
CCN(CC)S(=O)(=O)c1cccc(C(=O)N(C)Cc2ccsc2)c1	-6.8%
CN(Cc1ccsc1)C(=O)c1ccc(S(=O)(=O)NC(C)(C)C)cc1	-8.01%

Structure (SMILES)	cytotoxicity at 10 µM
CN1CCCC1CNC(=O)CCCOc1ccc(Br)cc1 (stereo not drawn)	-7.69%
O=C(CN1CCCC1Cn1cccn1)NCCC1=CCCCC1 (stereo not drawn)	-2.78%
Cc1nc(C2CCCN2Cc2ccon2)no1 (stereo not drawn)	-18%
CCc1ncc(C(=O)N2CCC(Nc3ccc(C)nn3)CC2)s1	-7.94%
OC(COCc1ccco1)CN1CCc2c(ncn2C2CC2)C1 (stereo not drawn)	-0.885%
COc1ccccc1OCCC(=O)N1CCCCC1c1nccs1 (stereo not drawn)	-15.7%
CN(C)c1cc(CNC(=O)Nc2cccnc2N2CCCC2)ccn1	-20.5%
CCN1CCOC(CNCc2csc(C)n2)C1 (stereo not drawn)	-5.13%
Cc1nn(C)c(N(C)C)c1CNC(C)COc1ccc(F)cc1 (stereo not drawn)	-4.38%
CCn1cc(NC(=O)NCc2ccc(CO)c(F)c2)cn1	8.69%
COc1c(CNC2CCc3ccccc32)c(C)nn1C (stereo not drawn)	7.08%
COc1cccc(CN2CCCCC2Cn2nc(C)nc2C)c1 (stereo not drawn)	-11.5%
Cc1cnn(CC2CN(Cc3nc4ccccc4o3)CCO2)c1 (stereo not drawn)	-3.49%
Cc1ccc(C(O)CN2CCN(Cc3nccn3C)CC2)cc1C (stereo not drawn)	-37%
NC(=O)Cn1cc(NC(=O)NCCN2CCc3ccccc3C2)cn1	-9.52%
CCc1nc(C2CCCN(C(=O)c3ccncc3)C2)no1 (stereo not drawn)	-13%
O=C(NCC(c1ccc(F)cc1)N1CCOCC1)Nc1cn[nH]c1 (stereo not drawn)	-15%
CCn1cnnc1CNC(=O)N1CCN(Cc2ccsc2)CC1	-15.4%
CCn1cc(CN2CCCN(C(=O)c3ccco3)CC2)cn1	-11.3%
COc1ccc2c(c1)CN(c1cc(N3CCCC3CO)ncn1)CC2 (stereo not drawn)	-4.16%
CCOc1ccc(CC(CNC(=O)c2ccc(C)o2)C(N)=O)cc1 (stereo not drawn)	3.58%
COc1cccc(-c2nc(CNC(C)Cn3cccn3)cs2)c1 (stereo not drawn)	-6.31%
Cc1nc(CN2CCN(C(=O)c3c(C)noc3C)CC2)cs1	-23.2%

Structure (SMILES)	cytotoxicity at 10 µM
Cc1ccc(C(=O)NCCNc2ncccc2C#N)c(=O)[nH]1	-7.44%
Cc1ccc(CN2C[C@H](OCC3CCOCC3)[C@H]3COC[C@H]32)o1	-4.58%
Cc1ncnc2c1CCN(Cc1ccccn1)CC2	-10.4%
c1cncc(OC[C@@]23CCO[C@@H]2CCN(Cc2cccs2)C3)c1	14.6%
O=C(CN1CC(c2nc(-c3ccco3)no2)C1)NCCc1ccccc1	-9.54%
Fc1cnc(N2CCc3nnc(COc4ccccn4)n3CC2)nc1	8.13%
CCN(CC)[C@@H]1CN(C(=O)c2ccnnc2)[C@@H]2CCCO[C@H]12	-146%
Cc1cnc(N2C[C@@H]3CCN(CC(=O)N(C)C)C(=O)[C@H]3C2)nc1	-19%
CCS(=O)(=O)NC[C@]12COC[C@H]1CN(CCc1ccccc1)C2	6.07%
CN(C)CCN1CCCC12CCN(C(=O)c1ccncc1)CC2	6.29%
CO[C@@H]1CCN(Cc2cccc(C)n2)[C@@H]2CN(Cc3ccncc3)C[C@@H]21	0.951%
c1cncc(COCC2CN(Cc3cccnc3)Cc3ccnn3C2)c1 (stereo not drawn)	-136%
O=S(=O)(C1CC1)N1CC[C@H]2OCC[C@@]2(COc2ncccc2F)C1	-150%
CCOCC1CN(S(=O)(=O)N(C)C)Cc2cnn(CC3CC3)c21 (stereo not drawn)	12%
CC(=O)N1[C@H](CN(C)C)C[C@@H]2CN(C(=O)Cc3cccs3)CC[C@@H]21	-0.155%
CCCS(=O)(=O)N1C[C@@H]2CN(Cc3ccoc3)CCO[C@@H]2C1	-117%
CN1CCOCC2(CCCN(C(=O)c3cn(C)cn3)C2)C1 (stereo not drawn)	8.47%
CCc1c(C(=O)N2C[C@@H]3CC[C@H]2CN(c2cnccn2)C3)csc1C	13.3%
CN1[C@@H]2CC[C@H]1CN(C(=O)c1nnc3n1CCCCC3)CC2	-5.43%
O=C1CCC2(CCN(Cc3cscn3)CC2)CN1C1CCC(O)CC1 (stereo not drawn)	-4.33%
CSc1nc(N)cc(N2C[C@H]3CC[C@@H](C2)N(CC2CC2)C3=O)n1	0.291%
